This data set concerns MS2 coat protein. Description: apparent Kd, MS2 coat protein; higher = weaker binding; RNA-MaP array; FMN 200 µM where present. The method, boiled down:
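Two titrations, one without ligand and one with constant ligand, were run with SNAP-549-labelled MS2 coat protein from 0.7 or 1.5 nM, doubling to 3 µM. The targets were designs transcribed by stalled E. coli RNA polymerase on Illumina sequencing-chip clusters, in 100 mM Tris-HCl pH 7.5, 80 mM KCl, 4 mM MgCl2, BSA, DTT, yeast tRNA and Tween-20. The apparent Kd is the median of filtered per-cluster binding-curve fits, with green signal normalised to red-channel RNA signal and control-cluster median Fmax.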

[1] abbreviates: designed as: OFF switch for flavin mononucleotide, no ligand.
[2] abbreviates: ligand present: flavin mononucleotide, designed as: OFF switch for flavin mononucleotide.
The mark [3] stands for this setting: designed as: ON switch for flavin mononucleotide, no ligand.
The mark [4] stands for this setting: ligand present: flavin mononucleotide, designed as: ON switch for flavin mononucleotide.

Here are results for 48 sequences from the EternaBench riboswitch data.

“ACUUGUUAGUAGAAGGUAGUUAUUAUAUUAAUCAUGUAUACAUGAGGAUCACCCAUGUUGAUUUCUAAGGAUAUACAUCGAUAG”: the “apparent Kd” value runs as follows: under setting [1], 81.4 nM; under setting [2], 59 nM. On to “GUCAGCUCGUGAGGAUAUACAACACUGCUUCGGCAGUGUAUUAAUAUCACAUGAGGAUCACCCAUGUAGAAGGCACGAGCUGAU”, for which the “apparent Kd” value reads like this: under setting [1], 5.07 nM; under setting [2], 5.81 nM. In the same order, the values of “GCUCUCGGAGGAUAUGUGCCGAGUGACAUGAGGAUCACCCAUGUAUUUCUCCUGUAAUCUACAGAAGGCCGAGGCG” are 161 nM and 23.9 nM. For “CUGCGGUCAGGAUAUGCAUGGCGGGACUUGCGUCGUGGCGUGGAGAAGGGACAUGAGGAUCACCCAUGUGGAGA” the same measures were 67.9 nM and 42.3 nM. For “UAUAUAUAGGCAGGAUAUACAUGAAUAUAUAUGAUGUAGUAUGAUGUAACAUGAGGAUCACCCAUGUAGAAGGGCCAAUAUAUA” the same measures were 48 nM and 152 nM.

Regarding “AGAAUGGGCGAGAAGGGAGUACAUGAGGAUCACCCAUGUGGUUCAUGGUGCUCAGGAUAUCGAUAGACCAGGGAGCGUCUCUGA”, the “apparent Kd” value under setting [1] worked out at 30 nM and the “apparent Kd” value under setting [2] was found to be 148 nM.

As for “UGCGGCGCGGGCCACCGCAGGGCCAGAAGGACAUGAGGAUCACCCAUGUGGCAGGACAGGGCGGUGUAGGAUAUGGCAGGCUGG”, the “apparent Kd” value stood at 16.7 nM under setting [1] and 20.8 nM under setting [2]. Regarding “GUCAUCACAUGAGGAUAUGCUCGGGUUUCCCGAGCAGAAGGCAUGGCAUACAUGAGGAUCACCCAUGUUGACAUUAAGAUUGUA”, the “apparent Kd” value by setting is: under setting [3], 10.3 nM; under setting [4], 6.73 nM. Consider “GCGUAACAUGAGGAUCACCCAUGUACUCGAGAAAUCGAGUGUAGAAGGGUGACCGGUCGUUUGGCACAGGAUAUACACGCUGUG”, for which the “apparent Kd” value by setting is: under setting [3], 31.1 nM; under setting [4], 14.1 nM.

As for “AUCGGUCCGUAGAAGGGUGACAUGAGGAUCACCCAUGUGCCGUGUGCGUUUAUGCCUCCACGGCCACAGGAUAUACGGAGUUGA”, the “apparent Kd” value was found to be 28.2 nM under setting [3] and 19.1 nM under setting [4]. Take “GCAGGUUAAGUCAGGAUAUACCUAUGGAUACAUAGGUAGAAGGGACAUGAGGAUCACCCAUGUGUCUCGCCUGC”: the “apparent Kd” value reads like this: under setting [1], 87.8 nM; under setting [2], 148 nM. Consider “GUAUCUUACCAAGGAUAUUUACGAUUAGUGUAGACAUGAGGAUCACCCAUGUGGCCUUAGUCACGGGAGAAGGUGGUUUGAUAC”, for which the “apparent Kd” value is 317 nM under setting [3] and 73.7 nM under setting [4]. In the same order, the values of “CUCACGUUAGUAGGAUAUCCGACAUGAGGAUCACCCAUGUCACUACGCCUCUAGGGAAGGUGUAAGGAGAAGGGCUGAUAAAUA” are 174 nM and 98 nM.

As to “UAUUCACAUGAGGAUCACCCAUGUAGAAGGCCGAGCCUGGCCACGGUUACACGCCGUGGAGAGCCGGAGGAUAUACAGCUGGUG”, the “apparent Kd” value reads like this: under setting [1], 111 nM; under setting [2], 30.9 nM. In the same order, the values of “UAUUAAUGCAAGGAUAUGCUAUUAAUUUAUUUUGCAGAAGGUGCAACAUGAGGAUCACCCAUGUUGGAGGGUAU” are 22 nM and 34.3 nM.

As for “GUGAGAAUAGGAGGAUAUAUACAACAUGAGGAUCACCCAUGUACCCGUGUAGUAGAAGGUUUGUUUAUAUAUAAUAUUAUAUUU”, the “apparent Kd” value is, setting by setting: under setting [3], 20.2 nM; under setting [4], 18.7 nM.

“CCAUGGAGUGUGAGGAUAUGCUGGUCCUUGGAUCAGCAGAAGGCACAUGAGGAUCACCCAUGUGAAUACCGUGG”: the “apparent Kd” value by setting is: under setting [1], 36.2 nM; under setting [2], 196 nM. In the case of “UCCCGUGUGGAAGGAUAUAGGACGAGGUGGGACAUGAGGAUCACCCAUGUGCUAGAAGGUCCGCAGCCGAUUGGCUUUUACGUG”, the “apparent Kd” value reads like this: under setting [1], 9.2 nM; under setting [2], 28.1 nM. “ACAUGAGGAUCACCCAUGUAAAAUUAAGAAGGUAGAUACUUGAGGAUCACCCAUGUACAUGGGACUAAGGAUAUUAUAAUAAUU”: the “apparent Kd” value is 55.7 nM under setting [3] and 49.1 nM under setting [4]. In the case of “UUUUAACAUGAGGAUCACCCAUGUGAGGAUAUCGAAAUUUAUAUUAAUAUUAUUAAUACGAGAAGGCACAUUUU”, the “apparent Kd” value reads like this: under setting [1], 36.9 nM; under setting [2], 61.8 nM. In the same order, the values of “UAAAAGAAAGUAAGGAUAUCUAAAUUGGAAAAGAGAGAGAAGGUACAUGAGGAUCACCCAUGUAGGGUAUCCGG” are 52.1 nM and 72.8 nM. For “AUCUAAGAAUUAAUUGUGACUGACAGAAGGCAAUAGAAUGAGACCGACAUGAGGAUCACCCAUGUUGAGGAUAUGUCUUGCUAC” the same measures were 6.53 nM and 6.74 nM. For the sequence “GGAGCACACAUUAACAUGAGGAUCACCCAUGUCAAUAGACAUGAGGAUAUGGAUCCGAAAAGGAUCCAGAAGGCAUGGUGCUCC”, the “apparent Kd” value under setting [3] is 130 nM and the “apparent Kd” value under setting [4] turned out to be 10 nM.

For “AUCUUUGACUUUACUAGAAUAGGGCAGGAUAUACAUGAGGAUCACCCAUGUUAAGCACGUAAGAGGUAGAAGGGCCCUUGUCAU”, the “apparent Kd” value by setting is: under setting [1], 16.1 nM; under setting [2], 13.6 nM.

In the case of “ACGCCUCCUGUUAGGAUAUGCAUCGGGCUUCCGCAGCAGAAGGAACAUGAGGAUCACCCAUGUCAAAUAAAAUC”, the “apparent Kd” value is 15.3 nM under setting [1] and 94.4 nM under setting [2]. For “UAGGACUUCGUAGGAUAUGUAUUUGAUUUCUACAUGAGGAUCACCCAUGUUUGCAUUUUUUUUUGACAGAAGGACGUGGUCCUA”, the “apparent Kd” value under setting [3] turned out to be 16.8 nM and the “apparent Kd” value under setting [4] amounted to 13.2 nM. For the sequence “GAUGAGGUAGGAUAUACGAUAAUAUAGGGUAGAUAUAUAACACAUGAGGAUCACCCAUGUAGAAGGACCAGUAC”, the “apparent Kd” value under setting [1] came out at 38.6 nM and the “apparent Kd” value under setting [2] is 61.1 nM.

Turning to “UUUGUGUCAGGAUAUGAGUAGUAGAACAAUAGUACUACUACUCAGAAGGGACAUGAGGAUCACCCAUGUUCCUC”, the “apparent Kd” value was found to be 19.3 nM under setting [1] and 88.3 nM under setting [2].

For “CGCUCUAUAUAUAAGGCAAGAAUCAGAAGGCGUUACAUGAGGAUCACCCAUGUUUUGUAUAGUAACGAGGAUAUGAUAUGAGCG”, the “apparent Kd” value came out at 15.3 nM under setting [1] and 15.1 nM under setting [2]. “GUGCUUAACUAGAAGGCCGUAUGCAAAGCAUACGGAGGAUAUGGGUUCCGGAAACGGACAUGAGGAUCACCCAUGUGGCACAAA”: the “apparent Kd” value reads like this: under setting [3], 111 nM; under setting [4], 12.7 nM. For the sequence “AAUAACAGAGGAUAUACUGUUUUAUGUGUUUAUUGUUUUAAACAUGAGGAUCACCCAUGUAGAAGGCUGAAUAA”, the “apparent Kd” value is, setting by setting: under setting [1], 27.4 nM; under setting [2], 27.8 nM.

As for “UAAAAGACUAGCAACUAACUCCACAUGAGGAUCACCCAUGUCUAGGAUAUGAGCAGCAAAGCUGCUUAGAAGGAGACGCUAGUC”, the “apparent Kd” value reads like this: under setting [1], 6.48 nM; under setting [2], 6.1 nM.

For “CCUAAGGACACAGGAUAUAGCGUGGUGGCUAGACUCCAACGGCGAGCGGCGCUAGAAGGGUGACCACAUGAGGAUCACCCAUGU”, the “apparent Kd” value is, setting by setting: under setting [3], 553 nM; under setting [4], 193 nM. As for “GCUUGUAGAGGAUAUACAAGGGCCUUAGCGGAAAACUCCGCACAUGAGGAUCACCCAUGUAGAAGGCUACCACC”, the “apparent Kd” value under setting [1] is 16.1 nM and the “apparent Kd” value under setting [2] worked out at 97.9 nM. “UUAAAUCGAAACAUGAGGAUCACCCAUGUGUUGUGGUUAAUAUAGGAUAUGUGUAUACUUUUAUGACAGAAGGAUGAUAAUACU”: the “apparent Kd” value was 15.5 nM under setting [3] and 12.6 nM under setting [4]. As for “AAGGUGUUAGGAUAUCGUAGUUUGUGGCAGACGGGAUUUUGCGAGAAGGAACAUGAGGAUCACCCAUGUCGGAU”, the “apparent Kd” value by setting is: under setting [1], 28.4 nM; under setting [2], 28.2 nM.

For the sequence “AAGAAGUCAGGAUAUCCAUGGCGGCACUUGCGUGGUGGCGUGGAGAAGGGACAUGAGGAUCACCCAUGUAAAGA”, the “apparent Kd” value is, setting by setting: under setting [1], 51.4 nM; under setting [2], 35.8 nM.

With “AAAUUAAGAAGAGGAUAUUGACAUGAGGAUCACCCAUGUAUUUGGGAGUGUUUACUGAAUUCUUACGAGAAGGCUUACGAACUU”, the “apparent Kd” value under setting [2] was 190 nM.

For the sequence “GAGCGAAAGCUCAAUGUCGAUAGCAGAAGGGCAUGAAAACAUGAAAACACAUGAGGAUCACCCAUGUAGGAUAUGCUAUCGACU”, the “apparent Kd” value under setting [1] was determined as 10.6 nM and the “apparent Kd” value under setting [2] stood at 17.6 nM.

For the sequence “CUUUUGUGAGGAUAUCUGUAGUAAAAAAAUAAAAUUACUACUGAGAAGGCACAUGAGGAUCACCCAUGUUCCUC”, the “apparent Kd” value by setting is: under setting [1], 39.6 nM; under setting [2], 181 nM. Regarding “UUUUUGUCAGGAUAUGAGUAGUAGUACUAUUGUUUUAUUAUUUAGAAGGGACAUGAGGAUCACCCAUGUUUCUC”, the “apparent Kd” value came out at 14.9 nM under setting [1] and 15.9 nM under setting [2]. For “AUCUCCUCUGUCAGGAUAUAUAAACUGUUGCAGUGGUAGAAGGGACAUGAGGAUCACCCAUGUAAUAUAAAUAA” the same measures were 25.6 nM and 71.5 nM. In the same order, the values of “UGAGAUCAUGUAGGAUAUGCAUGGCGAAGCUACGCAGAAGGACAUGAGGAUCACCCAUGUUAUAGCUACCCAGUUCGGUGGCAA” are 44.4 nM and 86.7 nM. Turning to “GGGUACAUGGGAGGAUAUGGGAUGAUAACAUGAGGAUCACCCAUGUUAAAGAUGCCGAGAGGCAACUAGAAGGCCCAUGUACCG”, the “apparent Kd” value reads like this: under setting [3], 440 nM; under setting [4], 59.2 nM. As for “CUUAUGUGAGGAUAUCAGUAGUAAAAAAAUAAAAUUACUACUGAGAAGGCACAUGAGGAUCACCCAUGUCUUUC”, the “apparent Kd” value is, setting by setting: under setting [1], 33 nM; under setting [2], 37.8 nM. In the same order, the values of “ACUACUUAGUGAGGAUAUACAUAAUUUAUAACUGUAGAAGGCACAAACCUCAAUACAUGAGGAUCACCCAUGUUUUAUAUCUAU” are 32.7 nM and 46.4 nM. “UAGGAUCAACGAGGAUAUAAUAGGUUCAAUUUUUUAUAUUGUUUACAUGAGGAUCACCCAUGUUAUUAGAAGGCGUAUGGGAUU”: the “apparent Kd” value is, setting by setting: under setting [3], 53.5 nM; under setting [4], 36.9 nM. With “GUCCUCUCUGAGGAUAUUAUCUGGUUCGAUUGAUAAGAAGGCAGUACAUGAGGAUCACCCAUGUGGGUCGUCUG”, the “apparent Kd” value under setting [1] stood at 31 nM and the “apparent Kd” value under setting [2] was 83.7 nM.
